From publication PMC11342948 (International Journal of Nanomedicine, 2024)

Columns and labels:
MPTP-induced PD model [1] = test: Behavioral assays; assay type: in vivo, C57BL/6J mice
Summary of the method: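 Male C57BL/6J mice (8 weeks, 22–25 g), 12 per cohort, given MPTP 30 mg/kg/day i.p. in 0.9% saline for 5 days, with daily i.v. test compound (13 mg/kg, free or liposomal), L-Dopa 4.95 mg/kg or saline. On day 16: 10-min video-tracked open field (50 cm box, 30×30 cm centre) and vertical pole descent (1.5 cm × 55 cm, head up; T-turn, T-total). n=8, mean ± SD.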

MPTP-induced PD model [2] = test: Dopamine and its metabolites in the striatum; assay type: in vivo, C57BL/6J mice; conditions: for dopamine levels: L-Dopa 4.95 mg/kg, ECH 13 mg/kg
MPTP-induced PD model [3] = test: Oxidative stress assay in the striatum; assay type: in vivo, C57BL/6J mice; conditions: vs MPTP cohort
Summary of the method: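 The MPTP mouse model used male C57BL/6J mice given 30 mg/kg/day i.p. for 5 days, with daily i.v. test compound at 13 mg/kg. After day-16 behaviour and perfusion, striatum was homogenised in 1% triton (1 g/9 mL) and spun at 15294 g, 4°C, 10 min. SOD, GSH-PX and MDA in the supernatant were measured with commercial kits per the manufacturer.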

MPTP-induced PD model [4] = test: Tyrosine hydroxylase immunohistochemical staining; assay type: in vivo, C57BL/6J mice
Summary of the method: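 In the same MPTP model (30 mg/kg/day i.p., 5 days; daily i.v. test compound), perfused brains were cut into 5 μm coronal sections. These were incubated with rabbit polyclonal anti-TH (1:400, PBS) overnight at 4°C, then HRP secondary (1:200), with DAB detection. Striatal TH fiber immunoreactivity was quantified by image analysis. TH-positive neurons were counted in every sixth section through the substantia nigra.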

[5] = Evans blue BBB integrity test; assay type: in vivo, mice; conditions: Evans blue 50 mg/kg intravenously, 30 minutes
bEnd.3 monolayer = test: In vitro BBB penetration, transwell model; conditions: 2 μg/mL
[6] = open-field test, day 16, vs MPTP-treated mice
[7] = pole test, day 16, vs MPTP-treated cohort

For `N[C@@H](Cc1ccc(O)c(O)c1)C(=O)O` [L-Dopa, levodopa], the average speed (MPTP-induced PD model [1]; [6]) was “increased”, the “movement within the central area” value (MPTP-induced PD model [1]; [6]) was “significantly improved” and the “percentage of time spent in the center” value (MPTP-induced PD model [1]; [6]) was “increased”. For the same compound, the time spent immobile (MPTP-induced PD model [1]; [6]) was “decreasing”, the total distance traveled (MPTP-induced PD model [1]; [6]) was “increased” and the T-total (MPTP-induced PD model [1]; [7]) was “significantly reduced”. The T-turn (MPTP-induced PD model [1]; [7]) was “significantly reduced”, the “DOPAC levels, increase compared to the MPTP cohort” value (MPTP-induced PD model [2]) was 1.59 fold and the “HVA levels, increase compared to the MPTP cohort” value (MPTP-induced PD model [2]) was 1.63 fold. For the same compound, the dopamine levels (MPTP-induced PD model [2]; MPTP 30 mg/kg i.p. five days) was 1.27 ± 0.09 ng/mg of wet striatum tissue, the GSH-PX levels (MPTP-induced PD model [3]) was “significantly elevated” and the MDA levels (MPTP-induced PD model [3]) was “reducing”. The SOD levels (MPTP-induced PD model [3]) was “significantly elevated”, the “MPTP-induced reduction in TH immunoreactivity in the striatum” value (MPTP-induced PD model [4]; striatum) was “effectively counteracted” and the “TH-positive neuron counts in the substantia nigra” value (MPTP-induced PD model [4]; substantia nigra) was “partially restored”.
For `CN1CC=C(c2ccccc2)CC1` [MPTP, 1-methyl-4-phenyl-1,2,3,6-tetrahydropyridine], the “dopamine levels, reduction compared to the control” value (MPTP-induced PD model [2]; MPTP 30 mg/kg i.p. five days) was 2.65 fold, the dopamine levels (MPTP-induced PD model [2]; MPTP 30 mg/kg i.p. five days) was 0.95 ± 0.15 ng/mg of wet striatum tissue and the “BBB integrity (Evans blue levels in brain tissue)” value [5] was “did not compromise BBB integrity”.
With `O=C([O-])c1ccccc1-c1c2ccc(=O)cc-2oc2cc([O-])ccc12.[Na+].[Na+]` [fluorescein sodium] the apparent permeability coefficient (bEnd.3 monolayer) was 6.92 ± 3.92×10^−6 cm/s.
With Echinacoside [Free ECH] the dopamine levels (MPTP-induced PD model [2]; MPTP 30 mg/kg i.p. five days) was 1.27 ± 0.36 ng/mg of wet striatum tissue and the “neuroprotection (TH immunohistochemistry)” value (MPTP-induced PD model [4]; compared to the MPTP cohort / other treatments) was “did not provide significant neuroprotection”.
